Consider 13 compounds from PubChem BioAssay.

Activity calls are given as the source filed them.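 How the source made its calls, unless noted: active means fluorescence slope after compound addition differing from the mean of all screened samples at 99.7% confidence, in either direction; inactive means the rest.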

The nature of assay [1]: inhibitors of TNFa-induced NFkB p65 translocation, primary screen, imaging, HUVEC, MLSMR starter and 10KST1 sets (AID 438;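 active means inhibition above 20% together with a positive visual image hit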;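 further: compound added about 3h40 before a 20 min TNFalpha stimulation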;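 on inhibition: signal is the nuclear over cytoplasmic p65 intensity ratio per well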). Conditions: HUVEC TNFa-induced p65 nuclear translocation; cell count: measured here: nuclei count (cytotoxicity indicator), at 2.08 µM; inhibition: at 2 µM, stronger effect = higher value, 0% TNFa-plus-vehicle, 100% no-TNFa wells.
Assay [2] in a line: inhibitors of E-selectin induction by TNFa, primary screen, imaging, HUVEC, immunofluorescence, MLSMR starter and 10KST1 sets (AID 487;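 active means visually confirmed hit in the image check and inhibition above 20%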;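 on inhibition: signal is fraction of cell area covered by stained E-selectin grains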;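 on nuclei count: 100% = median nuclei count of all wells on the same plate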). The note with it: HUVEC TNFalpha-induced E-selectin immunofluorescence imaging, at 2 µM; inhibition: stronger effect = higher value; nuclei count: measured here: cell number, toxicity.
The nature of assay [3]: DUSP6 inhibitors restoring Erk phosphorylation by chemical complementation, primary imaging in DUSP6-transfected HeLa (AID 609;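 active means compounds giving at least 50% inhibition in the cell-based MKP-3 phosphatase rescue imaging test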;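 on inhibition: phospho-Erk level distribution per well compared with pooled transfected vehicle control wells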). The note with it: HeLa MKP-3 transfected, phospho-Erk imaging KS statistic, at 10 µM, cells stimulated with TPA for 15 min.
The target in assay [4] is Dual specificity protein phosphatase 6 (Homo sapiens) (UniProt Q16828). The assay is described as above. The note with it: HeLa MKP-3 transfected, phospho-Erk imaging KS statistic; at 10 µM; stronger effect = higher value; cells stimulated with TPA for 15 min.
In assay [5] the target is Voltage-gated potassium channel subunit beta-2 (Rattus norvegicus) (UniProt P62483). Nature of the assay: KvBeta enzyme negative modulators, primary screen, biochemical, NADPH fluorescence (AID 622;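 active means fluorescence slope higher than the sample average by over 3 SD, cut at about -0.22 in these data, passing the limit was not always enough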;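 further: slope of raw intensity against log time taken from 70 to 1610 s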). Conditions: recombinant KvBeta, 4-cyanobenzaldehyde reduction, at 10 µM, stronger effect = higher value.
The target is the same in assay [6]. Description: KvBeta positive modulators, primary screen, biochemical, NADPH fluorescence (AID 623;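 active means NADPH fluorescence slope more negative than the mean of all samples by about 3 SD, 99.7% confidence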;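 further: fluorescence intensity change per second fitted from 20 to 320 s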). Conditions: Recombinant KvBeta, NADPH fluorescence decrease slope, 10 min; at 10 µM; stronger effect = lower value.
Assay [7] has as its target Alpha-2C adrenergic receptor (Homo sapiens) (UniProt P18825). Nature of the assay: modulators of alpha2C/GIRK thallium flux, primary screen, cell-based, HEK293 alpha2C/GIRK1/2 (AID 624).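 Further: slope of fluorescence ratio to pre-addition baseline per second over 15 to 24 s.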 The note with it: thallium flux BTC fluorescence, at 10 µM, actives lie on both sides.
The nature of assay [8]: inhibitors of larval lipid processing in zebrafish, primary screen, whole organism, PED6 fluorescence, gall bladder and intestine (AID 686;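 active means a full or partial loss of lipid-probe fluorescence in the fish gall bladder, intestine or both, judged by eye; inactive means no fluorescence loss, or compound toxic to the fish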;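 further: larvae 5 to 7 days old with five fish per well; signal comes from phospholipase A2 cleavage of quenched PED6 carried via bile; overnight exposure to compound and PED6 before scoring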). Conditions: Zebrafish larvae PED6 lipid processing, fluorescence scoring; screened at 20 µM (by protocol). The essentials:
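Also added: quenched phospholipase substrate PED6, 100 nM final, ingested by larvae; System: zebrafish larvae, 5-7 d; Quantity: 5 larvae per well; Compound: 20 µM single dose; Schedule: overnight compound and PED6 incubation; Read-out: visual per-well fluorescence inhibition score; Measured by: By-eye fluorescence microscopy; Medium: E3.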

The nature of assay [9]: inhibitors of Chlamydomonas gravitaxis, primary screen, whole organism, Chlamydomonas reinhardtii, WT vs cilia-less mutant, absorbance, 96-well (AID 463189;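 active means inhibition at or above 50% relative to wild type and mutant plate controls; inactive means inhibition below 50%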;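 further: 0% = wild type cc124 cells in DMSO and 100% = ciliumless bld1 mutant cells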). The note with it: OD600 absorbance, 2 days, at 10 µM, stronger effect = higher value.
The mark [10] stands for this setting: measured here: cell density z-score.
[11] abbreviates: measured here: nuclear c-Myc green intensity z-score.
Where [12] appears, read: measured here: nuclear pErk red intensity z-score, stronger effect = higher value.

Chain of Alpha-2C adrenergic receptor (Homo sapiens) (P18825 whole entry, looked up): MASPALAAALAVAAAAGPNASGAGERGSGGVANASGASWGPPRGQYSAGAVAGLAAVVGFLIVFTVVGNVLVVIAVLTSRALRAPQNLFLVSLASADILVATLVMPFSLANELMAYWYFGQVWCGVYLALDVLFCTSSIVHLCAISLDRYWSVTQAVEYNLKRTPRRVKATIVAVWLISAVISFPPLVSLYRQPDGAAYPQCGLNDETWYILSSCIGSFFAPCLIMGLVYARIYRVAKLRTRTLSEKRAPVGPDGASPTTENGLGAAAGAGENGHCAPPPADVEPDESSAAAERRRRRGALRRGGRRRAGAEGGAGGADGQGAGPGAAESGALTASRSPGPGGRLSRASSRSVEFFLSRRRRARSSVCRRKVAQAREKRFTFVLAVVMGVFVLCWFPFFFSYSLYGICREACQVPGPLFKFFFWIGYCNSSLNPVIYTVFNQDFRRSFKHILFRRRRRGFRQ
Chain of Dual specificity protein phosphatase 6 (Homo sapiens) (Q16828 whole entry, looked up): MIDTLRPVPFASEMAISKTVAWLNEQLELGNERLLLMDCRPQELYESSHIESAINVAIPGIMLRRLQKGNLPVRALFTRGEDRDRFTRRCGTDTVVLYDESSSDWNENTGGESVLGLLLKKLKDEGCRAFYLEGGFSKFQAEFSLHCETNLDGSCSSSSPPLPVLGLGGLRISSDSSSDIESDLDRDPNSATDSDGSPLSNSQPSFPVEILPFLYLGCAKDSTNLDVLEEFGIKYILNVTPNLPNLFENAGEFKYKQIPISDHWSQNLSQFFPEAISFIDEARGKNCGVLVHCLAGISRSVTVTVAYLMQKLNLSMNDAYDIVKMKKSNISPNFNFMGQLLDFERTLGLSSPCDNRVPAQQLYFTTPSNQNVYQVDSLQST
Chain of Voltage-gated potassium channel subunit beta-2 (Rattus norvegicus) (P62483 whole entry, looked up): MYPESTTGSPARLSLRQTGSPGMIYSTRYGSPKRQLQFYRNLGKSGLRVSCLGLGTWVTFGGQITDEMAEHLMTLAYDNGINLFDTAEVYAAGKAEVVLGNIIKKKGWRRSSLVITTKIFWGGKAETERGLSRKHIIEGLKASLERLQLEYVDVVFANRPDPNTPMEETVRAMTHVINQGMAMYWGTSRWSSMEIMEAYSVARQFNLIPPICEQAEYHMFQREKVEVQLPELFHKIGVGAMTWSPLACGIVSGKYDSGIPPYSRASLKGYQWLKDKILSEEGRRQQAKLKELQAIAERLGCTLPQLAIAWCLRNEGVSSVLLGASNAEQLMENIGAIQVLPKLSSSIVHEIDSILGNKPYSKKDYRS

Usually inhibition stands for the relative decrease from the control value, in per cent. Regarding `COc1ccccc1-c1nn2c(-c3ccc(C(C)(C)C)cc3)nnc2s1`, the cell count in assay [1] came out at 509. Further, the inhibition is -5.2% (inactive) in assay [1], -76.5% (inactive) in assay [2], -7.86% (inactive) in assay [4] and 19.8% (inactive) in assay [9]. The same compound registered a nuclei count in assay [2] of 110%. In addition, the z-score in assay [3] (setting [10]) is -0.995; in assay [3] (setting [11]), -1.37; in assay [3] (setting [12]), -0.665. The fluorescence slope in assay [5] is -0.42 (inactive). Besides, the NADPH fluorescence slope in assay [6] is -3.3e-05 (inactive). Besides, the slope in assay [7] is 0.0128 (inactive). Besides, the call in assay [8] was inactive.
On to `COc1ccc2c(c1OC)C(=O)N1c3ccccc3SC21` (centres undefined), for which the cell count in assay [1] was found to be 540. Also, the inhibition was -6% (inactive) in assay [1], -54.8% (inactive) in assay [2], 2.46% (inactive) in assay [4] and 20.5% (inactive) in assay [9]. Besides, the nuclei count in assay [2] was found to be 205%. In addition, the results for the z-score in assay [3] (setting [10]), in assay [3] (setting [11]) and in [3] (setting [12]) were -1.05, 0.152 and 0.534, respectively. In addition, the fluorescence slope in assay [5] was -0.361 (inactive). In assay [6], the NADPH fluorescence slope is 1.2e-05 (inactive). The slope in [7] was 0.00516 (inactive). For the same compound, in assay [8], the compound was classed as inactive.
Take `COc1ccc2[nH]c(C)c(C(=O)CN3CCN(C(=O)c4ccco4)CC3)c2c1`: in assay [1], the cell count stood at 567. Moreover, the inhibition was -7.1% (inactive) in [1], -4.8% (inactive) in [2], -7.01% (inactive) in assay [4] and -1.6% (inactive) in [9]. In [2], this compound displayed a nuclei count of 165%. Besides, the z-score in assay [3] (setting [10]) was -1.11; in assay [3] (setting [11]), -0.714; in assay [3] (setting [12]) it was 0.0705. In [5], the fluorescence slope is -0.311 (inactive). The NADPH fluorescence slope in assay [6] was -8.4e-06 (inactive). Further, the slope in assay [7] is 0.00523 (inactive). Moreover, the compound was classed as inactive in assay [8].
Turning to `O=C(O)c1ccc(OCCn2ccnc2)cc1`, the cell count in [1] amounted to 490. Besides, the inhibition is -6.5% (inactive) in assay [1], -141% (inactive) in [2], 26.5% (inactive) in assay [4] and 0.065% (inactive) in [9]. The nuclei count in assay [2] came to 185%. Also, the results for the z-score in assay [3] (setting [10]), in [3] (setting [11]) and in assay [3] (setting [12]) were -0.78, -1.02 and 1.25, respectively. Also, the fluorescence slope in [5] was -0.473 (inactive). In assay [6], the NADPH fluorescence slope is -0.000213 (inactive). In assay [7], the slope was 0.00534 (inactive). Also, the result in assay [8] was inactive.
On to `Cc1cc(C)cc(CC2CC(=O)N(c3cc(C)on3)C2=O)c1` (centres undefined), for which, in [1], the cell count worked out at 491. Also, the inhibition in [1] is -7% (inactive); in assay [2], -80.4% (inactive); in assay [4], 3.66% (inactive); in [9] it was 2.69% (inactive). Besides, the nuclei count in assay [2] was 132%. Besides, the z-score is -0.204 in [3] (setting [10]), -0.209 in [3] (setting [11]) and 1.15 in [3] (setting [12]). The fluorescence slope in [5] was -0.517 (inactive). The NADPH fluorescence slope in assay [6] was -6.6e-05 (inactive). For the same compound, in assay [7], the slope was 0.00547 (inactive). Further, the outcome in [8] was inactive.
On to `O=C1CCC(=O)N1CN(C(=O)c1ccco1)c1ccc(Cl)c(Cl)c1`, for which the cell count in assay [1] worked out at 481. For the same compound, the inhibition was 1.1% (inactive) in assay [1], -72.5% (inactive) in [2], -3.5% (inactive) in assay [4] and -12.3% (inactive) in assay [9]. In assay [2], this compound displayed a nuclei count of 125%. The z-score was -1.21 in assay [3] (setting [10]), 0.938 in assay [3] (setting [11]) and 0.134 in assay [3] (setting [12]). For the same compound, the fluorescence slope in assay [5] is -0.562 (inactive). Further, in [6], the NADPH fluorescence slope was -2.3e-05 (inactive). In assay [7], the slope was 0.00659 (inactive). For the same compound, in [8], the call was inactive.
Take `CCc1c(C(=O)O)[nH]c2ccc(Br)cc12`: the cell count in assay [1] came to 581. Moreover, the inhibition in assay [1] is -1.8% (inactive); in [2], -21.7% (inactive); in assay [4] it was -7.01% (inactive); in [9], -2.83% (inactive). This compound had a nuclei count in [2] of 171%. The z-score was -0.258 in [3] (setting [10]), -0.825 in [3] (setting [11]) and 2.03 in assay [3] (setting [12]). In [5], the fluorescence slope is -0.367 (inactive). In assay [6], the NADPH fluorescence slope was -5.4e-05 (inactive). Moreover, the slope in assay [7] is 0.00495 (inactive). For the same compound, the outcome in assay [8] was inactive.
`CCOc1ccc(-c2nn3c(-c4ccc(OC)cc4)nnc3s2)cc1`: the cell count in assay [1] is 620. Besides, the inhibition in assay [1] was -14.6% (inactive); in assay [2] it was -58.9% (inactive); in assay [4] it was 2.92% (inactive); in [9], 5.79% (inactive). In [2], this compound gave a nuclei count of 162%. In addition, the results for the z-score in [3] (setting [10]), in [3] (setting [11]) and in assay [3] (setting [12]) were 0.559, -1.74 and 0.0677, respectively. In [5], the fluorescence slope was -0.443 (inactive). In addition, the NADPH fluorescence slope in assay [6] is -7.7e-05 (inactive). Moreover, the slope in [7] is 0.00846 (inactive). The compound was classed as inactive in [8].
`CC(=O)Oc1ccccc1C1OC(=O)c2ccccc2N1C(C)=O` (centres undefined): in assay [1], the cell count came to 435. The inhibition in assay [1] is -26.4% (inactive); in [2], -136% (inactive); in [4], 17.7% (inactive); in assay [9], 23.1% (inactive). The compound further yielded a nuclei count in [2] of 171%. Also, the z-score is -0.279 in [3] (setting [10]), -1.25 in assay [3] (setting [11]) and -0.306 in assay [3] (setting [12]). The fluorescence slope in assay [5] was -0.274 (inactive). The NADPH fluorescence slope in [6] was 9.9e-06 (inactive). For the same compound, in assay [7], the slope is 0.00513 (inactive). In addition, the compound was classed as inactive in assay [8].
On to `CCN(CC)CCN1C(=O)C(=O)/C(=C(/O)c2ccc(Cl)cc2)C1c1ccncc1` (centres undefined), for which the cell count in assay [1] is 358. For the same compound, the inhibition in [1] is 3.7% (inactive); in [2], -38.6% (inactive); in assay [4], 26.6% (inactive); in assay [9], 21.1% (inactive). This compound also yielded a nuclei count in assay [2] of 64.8%. Moreover, the z-score in [3] (setting [10]) was -0.384; in [3] (setting [11]), 0.846; in assay [3] (setting [12]) it was -1.58. Moreover, in assay [5], the fluorescence slope was -0.357 (inactive). For the same compound, the NADPH fluorescence slope in assay [6] is -2e-05 (inactive). In assay [7], the slope is 0.00633 (inactive). For the same compound, in assay [8], the outcome was inactive.
For `CCCSc1nc(N2CCCC2)c2c(c1C#N)CC(C)(C)OC2`, in [1], the cell count is 521. Besides, the inhibition in [1] was -7.7% (inactive); in [2], -153% (inactive); in assay [4] it was 36.9% (inactive); in [9], 9.15% (inactive). Besides, the nuclei count in assay [2] amounted to 173%. Besides, the results for the z-score in [3] (setting [10]), in assay [3] (setting [11]) and in assay [3] (setting [12]) were 1.7, -1.87 and -0.14, respectively. Further, the fluorescence slope in assay [5] is -0.322 (inactive). Moreover, in [6], the NADPH fluorescence slope is 4.6e-06 (inactive). The slope in assay [7] is 0.00655 (inactive). The outcome in assay [8] was inactive.
In the case of `COc1ccc(C2CC(=O)c3sc(N)nc3C2)cc1` (centres undefined), the cell count in [1] amounted to 424. Besides, the inhibition in [1] was -15.2% (inactive); in assay [2], -328% (inactive); in assay [4] it was 26.6% (inactive); in [9], 0.76% (inactive). In assay [2], this compound came in with a nuclei count of 147%. Besides, the z-score was 0.261 in [3] (setting [10]), -0.0796 in [3] (setting [11]) and -0.89 in assay [3] (setting [12]). For the same compound, the fluorescence slope in assay [5] was -0.408 (inactive). In assay [6], the NADPH fluorescence slope is -1.9e-05 (inactive). In [7], the slope was 0.00734 (inactive). Moreover, the call in assay [8] was inactive.
As for `CC(=O)N/C(=N/c1nc(C)cc(C)n1)Nc1ccc(NC(C)=O)cc1`, the cell count in assay [1] was determined as 647. Also, the inhibition in assay [1] was 3.8% (inactive); in assay [2], -35% (inactive); in assay [4] it was -1.12% (inactive); in [9] it was 1.67% (inactive). The same compound displayed a nuclei count in assay [2] of 154%. Further, the z-score in [3] (setting [10]) is 1.7; in assay [3] (setting [11]), -1.09; in [3] (setting [12]), -1.09. The fluorescence slope in [5] is -0.509 (inactive). Also, the NADPH fluorescence slope in assay [6] was -6.6e-05 (inactive). In addition, in [7], the slope was 0.00481 (inactive). For the same compound, the result in [8] was inactive.
